# SENP7 block = SENP7 protease inhibition. recombinant SENP7, Z-RLRGG-aminoluciferin luminescence, 40 min. inhibition, % at 5 µM. 330,000 tested, 1.5% active. AID 434973;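 active = inhibition above about 50% at the single test dose, limit read from the data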;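 also: plate controls were DMSO with enzyme for no effect and no enzyme buffer wells for full effect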
# SENP6 block = SENP6 protease inhibition | Q9GZR1 | Recombinant SENP6 catalytic domain, aminoluciferin luminescence | inhibition, % at 10 µM | 330,000 tested, 1.8% active | AID 2599;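 active = inhibition above about 50% at the single tested dose, limit read from the data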;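 also: plate controls were DMSO wells with enzyme for no effect and DMSO wells lacking enzyme for full effect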
# Target sequence (Q9GZR1 628-1112 limits assumed): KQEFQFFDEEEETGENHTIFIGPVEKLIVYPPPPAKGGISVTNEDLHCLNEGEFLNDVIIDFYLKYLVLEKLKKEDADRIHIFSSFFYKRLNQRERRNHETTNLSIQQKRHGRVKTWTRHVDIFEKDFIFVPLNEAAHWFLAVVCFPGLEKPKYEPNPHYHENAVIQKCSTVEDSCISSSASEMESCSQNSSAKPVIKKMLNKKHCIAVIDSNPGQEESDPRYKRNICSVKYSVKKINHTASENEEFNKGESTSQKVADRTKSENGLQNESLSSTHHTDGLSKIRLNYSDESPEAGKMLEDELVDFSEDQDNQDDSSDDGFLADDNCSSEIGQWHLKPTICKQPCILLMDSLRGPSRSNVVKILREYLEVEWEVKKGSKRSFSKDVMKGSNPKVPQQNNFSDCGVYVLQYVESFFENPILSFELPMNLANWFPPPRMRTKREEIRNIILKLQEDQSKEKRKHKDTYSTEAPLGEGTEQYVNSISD
# SENP8 block-1 = inhibitors of human SENP8 protease; Q96LD8; purified SENP8, Z-RLRGG-aminoluciferin cleavage, luminescence; inhibition, % at 10 µM; 330,000 tested, 1.2% active; in the data active = inhibition above about 50%
# SENP1 FRET inh = SENP1 (human) catalytic domain inhibition; Q9P0U3; inhibition, % at 10 µM; 360,000 tested, 0.21% active; AID 624204; recombinant SENP1 catalytic domain, CyPet-SUMO1-YPet FRET cleavage;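 active = inhibition at least 30% at 10 µM, raw YFP signal under a set limit, fluorescence ratio 0.5 to 1.5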;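 also: 0% = enzyme with DMSO and 100% = no enzyme wells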
#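 Assay system – human recombinant His6-tagged SENP1 catalytic domain enzyme · Input – SENP1 enzyme, 20 pM final · Buffer or medium – Tris pH 8 buffer plus EDTA, NaCl, BME, BSA, NP40, catalase · Schedule – 50 min reaction at room temperature · Technique – FRET read of cyan and yellow fluorescence · Control set – no-enzyme wells low, DMSO-plus-enzyme wells high control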
# SENP8 block-2 = inhibitors of human SENP8 protease | recombinant SENP8, Nedd8 substrate fluorescence | inhibition, % at 20 µM | 360,000 tested, 0.64% active | AID 602440; in the data active = inhibition mostly above about 40%, no sharp cut-off; inactive = mostly below about 27%
# SENP8 confirm = human SENP8 inhibition, confirmed; inhibition, % at 12.5 µM; 6,200 tested, 40% active; shares compounds with SENP7 block; Recombinant SENP8, Z-RLRGG-aminoluciferin luminescence, 60 min;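 active = mean inhibition across replicates above about 50%, limit read from the data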
# SENP6 confirm = confirmation of human SENP6 protease inhibitors; shares compounds with SENP7 block; recombinant SENP6, Z-RLRGG-aminoluciferin luminescence; inhibition, % at 12.5 µM; 6,200 tested, 58% active; AID 488915
# SENP7 conf = confirmation of human SENP7 protease inhibitors | shares compounds with SENP7 block | recombinant SENP7, Z-RLRGG-aminoluciferin luminescence, 40 min | 6,200 tested, 69% active | inhibition, % at 12.5 µM
# Casp3 select = caspase-3 inhibition (SENP selectivity assay); shares compounds with SENP7 block; purified caspase-3, Z-DEVD-aminoluciferin luminescence, 60 min; inhibition, % at 12.5 µM; 6,200 tested, 60% active; AID 488918;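 active = mean inhibition above about 50%, limit read from the data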;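 also: plate controls were enzyme with DMSO for no effect and wells without caspase-3 for full effect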
# Target sequence (P42574 28-227 limits assumed): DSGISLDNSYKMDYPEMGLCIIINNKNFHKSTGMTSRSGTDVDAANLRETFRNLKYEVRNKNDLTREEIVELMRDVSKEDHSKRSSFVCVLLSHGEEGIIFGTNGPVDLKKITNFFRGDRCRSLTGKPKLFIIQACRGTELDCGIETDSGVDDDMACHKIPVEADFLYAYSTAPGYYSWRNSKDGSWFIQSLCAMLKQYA
# SENP luc ctr = counter-screen for SENP inhibitors: luminescence interference | inhibition, % at 12.5 µM | Pre-incubated SENP8/Z-RLRGG-aminoluciferin, luciferase luminescence interference | 6,200 tested, 39% active | shares compounds with SENP7 block | AID 488919;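 active = mean inhibition above about 50% when retested at one dose, limit read from the data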;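 also: plate controls were DMSO wells with completed reaction for no effect and substrate without enzyme for full effect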
# Starred values were filed as active, the others as inactive; x = not tested or not shown. This is a sample that favours compounds with a hit; in the whole collection about 2.5% have one here.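 The calls were made as follows, unless noted: active = mean inhibition above about 50% in the one-dose retest (limit read from the data); inactive = the rest.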
SMILES,SENP7 block,SENP6 block,SENP8 block-1,SENP1 FRET inh,SENP8 block-2,SENP8 confirm,SENP6 confirm,SENP7 conf,Casp3 select,SENP luc ctr
O=C(N/C=C/c1ccccc1)c1ccccc1,41.0,70.8*,58.4*,-0.5,-16.2,-6.3,45.9,82.1*,63.2*,35.8
COc1ccc(C(=O)N=c2sc3c(C)ccc(OC)c3n2C)cc1,99.0*,97.5*,89.8*,2.6,-404.6,-17.7,0.8,14.9,8.1,24.9
O=C(CSc1nncn1-c1ccccc1)NC1CCCCC1,-1.1,-14.1,1.7,0.2,13.4,x,x,x,x,x
COc1ccc(NC(=O)/C=C/c2ccc3c(c2)OCO3)cc1,79.0*,67.3*,45.1,3.6,3.9,28.6,34.5,76.8*,66.6*,71.6*
Oc1cccc(C=Nc2cccc3ccccc23)c1O,16.7,53.6*,35.9,-44.1,-314.1,16.8,22.1,9.1,39.7,-5.6
S=C1NC(c2ccccc2)N2C(=S)NC(c3ccccc3)N12 (stereo not drawn),51.6*,68.7*,38.3,-0.3,15.0,8.0,14.8,44.7,5.9,7.8
Cc1ccc(NC(=O)c2cnn(-c3ccccc3)c2C)cc1C,89.9*,84.7*,76.8*,-0.5,16.2,4.9,85.9*,97.0*,80.0*,40.1
C[C@@]12C(=O)N(c3ccc(C(F)(F)F)cc3)C(=O)N1[C@@H]1c3ccccc3OC[C@@H]1[C@H]2c1ccccc1,-6.9,8.2,7.0,0.5,21.7,x,x,x,x,x
CC1=NN(C(N)=S)C(=O)C1N=Nc1cccc([N+](=O)[O-])c1 (stereo not drawn),76.5*,82.6*,80.2*,1.3,32.5,4.2,5.3,-2.2,16.2,6.8
CC1=C/C(=C(\c2ccc(O)c(C)c2)c2ccccc2S(=O)(=O)O)C=CC1=O,7.6,43.5,14.6,7.6,17.3,x,x,x,x,x
N#Cc1c(N2CCOCC2)nsc1-c1ccccc1,5.8,37.3,24.8,-1.1,-27.7,x,x,x,x,x
O=C1c2ccccc2C(=O)C1c1ccncc1,57.8*,80.5*,64.0*,7.3,40.6*,75.6*,71.1*,92.4*,91.0*,79.4*
O=C(COc1ccc2c(c1)OCO2)Nc1nccs1,95.1*,95.7*,89.6*,-0.7,7.9,94.7*,94.9*,101.6*,97.2*,93.3*
CCOC1=C2CN(S(=O)(=O)c3ccc(C)cc3)[C@H](c3ccccc3)C[C@@H]2N(S(=O)(=O)c2ccc(C)cc2)[C@H](c2ccccc2)C1,x,x,x,-1.3,7.4,x,x,x,x,x
O=C(Nc1nc2c(Cl)cccc2s1)c1ccc([N+](=O)[O-])o1,6.7,59.2*,43.3,3.4,4.6,35.2,41.8,77.3*,25.7,46.5
Cc1ccccc1CSCC(=O)Nc1ccccc1Br,-4.7,8.9,1.2,2.1,11.7,x,x,x,x,x
CCOC(=O)c1nncc(-c2ccccc2)n1,-2.4,-5.8,0.0,-0.3,10.3,x,x,x,x,x
Cc1ccccc1-c1nnc(-c2ccccc2C)o1,84.6*,77.5*,58.4*,-0.1,1.2,13.1,29.3,63.2*,41.1,11.0
CCc1ccc2oc(C(=O)Nc3cccnc3)c(C)c2c1,69.0*,63.7*,48.9,-0.1,22.0,18.8,67.3*,91.6*,55.1*,10.4
Cc1ccc(Nc2c(-c3ccc(N(C)C)cc3)nc3ncccn23)cc1,-2.3,-24.3,-13.5,-33.2,-12.9,x,x,x,x,x
CN(CCO)c1nc(N)c2c(N)nc3c(c2c1C#N)CC(=O)N3Cc1cccs1,32.2,73.9*,-2.6,-36.5,-385.7,-23.4,-15.2,-10.7,-10.8,-6.0
Cc1ccc(-c2nnc(-c3cccc(Br)c3)o2)cc1,59.8*,74.2*,37.1,-0.8,7.3,24.0,21.2,25.8,15.2,4.7
CC(=O)N1CCn2c3c(c4cc(C)ccc42)CCCC31 (stereo not drawn),-1.4,-13.9,3.1,18.3,-56.5,x,x,x,x,x
Cc1cc(C)nc(N(C#N)Cc2ccccc2Cl)n1,13.9,-7.1,-3.9,2.6,16.9,x,x,x,x,x
COC(=O)C1=C(C)N=c2s/c(=C/c3ccoc3)c(=O)n2C1c1ccccc1 (stereo not drawn),2.7,-0.2,1.6,2.1,2.7,x,x,x,x,x
SMILES,SENP7 block,SENP6 block,SENP8 block-1,SENP1 FRET inh,SENP8 block-2,SENP8 confirm,SENP6 confirm,SENP7 conf,Casp3 select,SENP luc ctr
Cc1cc(-c2nc(-c3ccncc3)no2)ccc1[N+](=O)[O-],60.7*,59.5*,54.5*,0.9,12.9,8.7,8.6,16.2,11.7,11.3
O=c1[nH]c(Nc2ccc(F)cc2)cc2ccccc12,91.8*,84.7*,84.5*,-45.0,-273.3,52.0*,76.3*,48.1,9.8,8.9
CC1(C)CC(=O)c2sc(NC(=O)c3ccccc3)nc2C1,56.9*,39.7,55.3*,x,x,60.0*,51.2*,65.1*,75.0*,64.3*
Cc1ccc(-c2nc3ccccn3c2C=O)cc1,40.9,45.3,28.3,-4.3,-0.3,x,x,x,x,x
O=[N+]([O-])c1ccc(/C=N\N2CCN(c3ccc(Cl)cc3)CC2)cc1,2.0,-1.4,3.2,3.0,24.9,x,x,x,x,x
CCOc1ccc(NC(=O)c2ccc(OC)cc2)cc1,6.8,-41.0,-6.6,-1.0,23.8,x,x,x,x,x
O=C(Nc1nccs1)c1cc2c(s1)-c1ccccc1OC2,15.9,-10.3,-15.7,-95.0,-430.6,x,x,x,x,x
CCOc1ccc(NS(=O)(=O)c2ccc(OCC(=O)N3CCCC3)cc2)cc1,91.2*,-32.0,6.8,0.1,10.6,7.8,6.3,8.9,3.6,3.7
Brc1ccc(-c2nc(-c3ccccn3)no2)o1,89.1*,89.0*,86.9*,-0.7,1.7,92.6*,93.5*,100.8*,96.2*,91.6*
COc1cc(C(=O)N=c2sc3c(C)ccc(OC)c3n2C)cc(OC)c1OC,76.9*,24.4,8.5,1.0,-396.6,7.4,5.6,22.8,-0.3,-11.0
COCCC(=O)N1CCOCC1c1cc(C(=O)NCc2ccccc2)no1 (stereo not drawn),x,x,x,-4.2,15.7,x,x,x,x,x
Cc1ccc(NC(=O)c2sc3ccccc3c2Cl)nc1,92.9*,72.5*,62.9*,-5.7,3.8,3.4,1.8,-0.3,7.5,-2.1
Cc1ccc(NC(=O)/C(Cl)=C/c2ccccc2)cc1C,80.7*,86.2*,67.0*,1.5,13.8,2.0,80.5*,95.5*,53.7*,37.4
CC(CC(=O)N1CCN(S(=O)(=O)c2ccc([N+](=O)[O-])cc2)CC1)c1ccccc1 (stereo not drawn),-4.4,-6.1,6.5,-0.5,9.4,x,x,x,x,x
COc1ccc(N2C(=O)CSC2c2ccccc2F)c(OC)c1 (stereo not drawn),-7.5,7.9,4.5,1.7,19.3,x,x,x,x,x
O=[N+]([O-])c1cccc(N=NNc2cccc([N+](=O)[O-])c2)c1,x,x,x,2.6,18.7,x,x,x,x,x

# From PubChem BioAssay
